Data set [1] deals with T1, Cytochrome P450 2D6 (Homo sapiens, UniProt P10635). As to the kind of experiment: Inhibition of CYP2D6 (unknown origin) coincubated with substrate.
Target sequence in this assay (P10635 whole entry, looked up): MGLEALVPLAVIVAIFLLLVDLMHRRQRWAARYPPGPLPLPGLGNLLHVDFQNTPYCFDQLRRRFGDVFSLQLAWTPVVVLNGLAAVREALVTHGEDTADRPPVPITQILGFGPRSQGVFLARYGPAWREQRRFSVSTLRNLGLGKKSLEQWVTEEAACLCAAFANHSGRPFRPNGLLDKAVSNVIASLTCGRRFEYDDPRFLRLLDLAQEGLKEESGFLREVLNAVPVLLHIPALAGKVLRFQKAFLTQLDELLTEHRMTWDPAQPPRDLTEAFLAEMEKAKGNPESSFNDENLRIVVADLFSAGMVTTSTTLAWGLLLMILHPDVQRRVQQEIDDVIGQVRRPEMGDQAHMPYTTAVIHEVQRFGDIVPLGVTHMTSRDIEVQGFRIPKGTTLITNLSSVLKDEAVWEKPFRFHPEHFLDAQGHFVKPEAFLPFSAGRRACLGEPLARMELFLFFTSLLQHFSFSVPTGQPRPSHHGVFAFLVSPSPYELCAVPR
The subject of data set [2] is Mus musculus. As to the kind of experiment: Antidyslipidemic activity in C57BL/6J mouse postprandial triglyceridemia model assessed as reduction in plasma triglyceride level at 10 mg/kg, po treated 15 mins prior to corn oil-challenge measured after 2 hrs by colorimetric method relative to control. Format: functional. Also noted: scale not given: the % may be the effect or the level left. An outline of the steps:
(§1)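 Male C57BL/6J mice fasted overnight; oral dose in 20% hydroxypropyl-b-cyclodextrin vehicle (vehicle alone for controls) 15 min before 0.25 mL corn oil challenge at time 0. Terminal blood taken by heart puncture under anesthesia at 2 h; plasma triglycerides measured colorimetrically by enzymatic TG reagent with absorbance read on a microplate reader, compared with vehicle-treated controls.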

Data set [3] is described as follows: AUC in po dosed rat. Format: ADME, organism-based. As to conditions: plasma.
A short description of data set [4]: Solubility of the compound. It counts as physicochemical.
Data set [5] concerns the target T2, Cytochrome P450 3A4 (Homo sapiens, UniProt P08684). Briefly: Inhibition of CYP3A4 (unknown origin) preincubated prior to substrate addition. Format: ADME.
Data set [6] is described as follows: Plasma protein binding (unknown origin). It counts as ADME, cell-free. The note with it: read-out: PPB (converted).
A short description of data set [7]: Clearance in human hepatocytes measured per 10^6 cells. Format: ADME, cell-based, Hepatocyte. The note with it: read-out: CLH.
The target of data set [8] is T3, Cytochrome P450 2C9 (Homo sapiens, UniProt P11712). Briefly: Inhibition of CYP2C9 (unknown origin) preincubated prior to substrate addition. It counts as ADME.
The target in data set [9] is T1, Cytochrome P450 2D6. As to the kind of experiment: Inhibition of CYP2D6 (unknown origin) preincubated prior to substrate addition. Format: ADME.
Target sequence in this assay (P10635 whole entry): as the sequence (P10635 whole entry, looked up) above
Data set [10] deals with T2, Cytochrome P450 3A4. Briefly: Inhibition of CYP3A4 (unknown origin) coincubated with substrate. Format: ADME.
Data set [11] deals with T4, Diacylglycerol O-acyltransferase 1 (Mus musculus, UniProt Q9Z2A7).
T4 sequence (Q9Z2A7 whole entry): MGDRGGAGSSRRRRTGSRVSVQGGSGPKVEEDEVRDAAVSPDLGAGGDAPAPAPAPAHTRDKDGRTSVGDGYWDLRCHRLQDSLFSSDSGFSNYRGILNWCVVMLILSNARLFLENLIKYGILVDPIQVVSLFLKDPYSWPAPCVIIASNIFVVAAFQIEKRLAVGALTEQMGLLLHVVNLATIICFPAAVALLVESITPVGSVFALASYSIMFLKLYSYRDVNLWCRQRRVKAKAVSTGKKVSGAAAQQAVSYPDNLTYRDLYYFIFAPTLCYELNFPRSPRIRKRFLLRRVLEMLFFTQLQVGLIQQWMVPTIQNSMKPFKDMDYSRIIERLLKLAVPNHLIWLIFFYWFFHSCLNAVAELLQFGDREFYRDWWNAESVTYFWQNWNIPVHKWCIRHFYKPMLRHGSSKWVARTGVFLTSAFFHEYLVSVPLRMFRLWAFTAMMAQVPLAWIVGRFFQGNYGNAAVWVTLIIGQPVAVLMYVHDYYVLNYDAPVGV
As to the kind of experiment: Inhibition of mouse DGAT-1.

The target of data set [12] is T3, Cytochrome P450 2C9. Briefly: Inhibition of CYP2C9 (unknown origin) coincubated with substrate. Format: ADME.
For data set [13], the target named is hERG (Homo sapiens, UniProt Q12809). As to the kind of experiment: Inhibition of human ERG at 10 uM relative to control.
Data set [14] relates to Mus musculus. Briefly: Antidyslipidemic activity in C57BL/6J mouse postprandial triglyceridemia model assessed as reduction in plasma triglyceride level at 3 mg/kg, po treated 15 mins prior to corn oil-challenge measured after 2 hrs by colorimetric method relative to control. Further details: scale not given: the % may be the effect or the level left. Format: functional. An outline of the steps: as §1

Values after ≈ are worked out from the molar mass of the structure shown.

T2 sequence (P08684 whole entry): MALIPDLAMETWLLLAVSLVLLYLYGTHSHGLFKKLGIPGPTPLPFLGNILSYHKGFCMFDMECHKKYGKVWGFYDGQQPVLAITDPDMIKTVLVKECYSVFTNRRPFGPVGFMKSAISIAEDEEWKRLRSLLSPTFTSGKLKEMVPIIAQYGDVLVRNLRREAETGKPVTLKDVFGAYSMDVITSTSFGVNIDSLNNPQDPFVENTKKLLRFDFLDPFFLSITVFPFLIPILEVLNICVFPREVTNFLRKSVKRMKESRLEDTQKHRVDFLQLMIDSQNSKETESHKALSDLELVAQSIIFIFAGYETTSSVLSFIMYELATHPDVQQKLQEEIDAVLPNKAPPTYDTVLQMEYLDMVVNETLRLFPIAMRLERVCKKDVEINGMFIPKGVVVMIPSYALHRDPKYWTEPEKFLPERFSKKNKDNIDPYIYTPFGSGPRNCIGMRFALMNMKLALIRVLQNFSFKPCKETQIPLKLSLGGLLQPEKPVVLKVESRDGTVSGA
T3 sequence (P11712 whole entry): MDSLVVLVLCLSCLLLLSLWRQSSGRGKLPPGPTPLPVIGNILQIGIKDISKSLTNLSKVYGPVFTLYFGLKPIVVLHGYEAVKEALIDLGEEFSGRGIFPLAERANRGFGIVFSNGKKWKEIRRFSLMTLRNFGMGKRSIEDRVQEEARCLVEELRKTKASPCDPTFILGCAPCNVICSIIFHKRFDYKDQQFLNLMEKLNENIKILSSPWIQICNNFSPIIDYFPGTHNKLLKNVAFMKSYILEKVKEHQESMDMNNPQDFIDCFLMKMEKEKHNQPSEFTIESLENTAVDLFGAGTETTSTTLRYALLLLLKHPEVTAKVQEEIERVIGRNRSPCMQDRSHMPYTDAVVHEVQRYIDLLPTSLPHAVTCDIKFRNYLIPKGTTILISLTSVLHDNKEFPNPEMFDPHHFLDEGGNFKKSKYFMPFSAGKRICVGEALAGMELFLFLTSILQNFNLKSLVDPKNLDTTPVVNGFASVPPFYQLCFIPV
Chain of hERG (Q12809 whole entry): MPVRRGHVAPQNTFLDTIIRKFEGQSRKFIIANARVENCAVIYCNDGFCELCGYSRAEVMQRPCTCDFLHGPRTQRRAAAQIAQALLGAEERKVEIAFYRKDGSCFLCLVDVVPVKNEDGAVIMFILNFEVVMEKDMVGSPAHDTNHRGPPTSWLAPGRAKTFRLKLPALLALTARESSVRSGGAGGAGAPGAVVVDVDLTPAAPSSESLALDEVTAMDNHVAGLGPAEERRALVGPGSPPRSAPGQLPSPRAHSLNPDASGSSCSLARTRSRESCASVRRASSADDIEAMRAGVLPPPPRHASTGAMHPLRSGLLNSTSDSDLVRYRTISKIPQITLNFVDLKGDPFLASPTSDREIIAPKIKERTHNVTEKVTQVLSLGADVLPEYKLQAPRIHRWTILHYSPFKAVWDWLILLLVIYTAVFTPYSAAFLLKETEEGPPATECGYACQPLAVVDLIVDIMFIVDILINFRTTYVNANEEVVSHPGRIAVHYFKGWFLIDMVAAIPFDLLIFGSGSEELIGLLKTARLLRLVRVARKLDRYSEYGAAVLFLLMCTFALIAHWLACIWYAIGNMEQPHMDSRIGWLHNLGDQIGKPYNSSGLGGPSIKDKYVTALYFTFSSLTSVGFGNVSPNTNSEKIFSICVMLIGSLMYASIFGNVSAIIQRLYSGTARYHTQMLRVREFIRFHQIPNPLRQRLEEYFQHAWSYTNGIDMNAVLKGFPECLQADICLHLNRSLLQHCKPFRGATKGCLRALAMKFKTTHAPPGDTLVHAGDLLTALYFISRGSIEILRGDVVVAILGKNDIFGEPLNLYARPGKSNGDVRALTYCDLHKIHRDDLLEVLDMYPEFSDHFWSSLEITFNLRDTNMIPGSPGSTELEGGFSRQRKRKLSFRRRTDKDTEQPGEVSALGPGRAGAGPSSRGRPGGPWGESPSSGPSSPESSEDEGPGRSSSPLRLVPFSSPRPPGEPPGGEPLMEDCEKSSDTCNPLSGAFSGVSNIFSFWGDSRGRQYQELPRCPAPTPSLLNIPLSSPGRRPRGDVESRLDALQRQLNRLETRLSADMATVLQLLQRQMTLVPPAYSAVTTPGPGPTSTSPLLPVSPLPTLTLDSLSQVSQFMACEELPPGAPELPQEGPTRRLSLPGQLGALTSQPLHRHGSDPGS

Consider `CC(C)OC(=O)N1CCN(c2ccc(NC(=O)c3oc(N4CCCCC4)nc3C(F)(F)F)cn2)CC1`, for which the IC50 in data set [1] is > 20 µM; in data set [5] it was > 20 µM; in data set [8], > 20 µM; in [9], > 20 µM; in data set [10] it was > 20 µM; in data set [11], 1.2 µM. Also, the IC50 in data set [12] was > 20 µM. In addition, the Activity in [2] was -12%. Besides, the AUC in data set [3] is 69 µM·h. This molecule yielded a solubility in data set [4] of 100 µM (≈ 51.1 µg/mL). Further, in data set [6], the fraction unbound was 0.004. Also, the hepatocyte CLint in data set [7] came out at 24.2 µL/min/1e6 cells. Further, testing at 10 µM in data set [13] gave an inhibition of 40%.

Turning to `O=C(Nc1ccc(N2CCN(C(=O)OC3CCCC3)CC2)nc1)c1oc(N2CCCCC2)nc1C(F)(F)F`, in data set [2], the Activity was -27%.

`O=C(Nc1ccc(N2CCN(C(=O)Oc3ccccc3Cl)CC2)nc1)c1oc(N2CCCCC2)nc1C(F)(F)F` yielded an IC50 in data set [11] of 1.39 µM.

Regarding `O=C(Nc1ccc(N2CCN(C(=O)Nc3ccccc3Cl)CC2)nc1)c1oc(N2CCCCC2)nc1C(F)(F)F`, the IC50 in data set [1] was > 20 µM; in data set [5], 5 µM; in [8], 9.7 µM; in data set [9] it was > 20 µM; in [10], > 20 µM; in data set [11] it was 0.026 µM. Moreover, the IC50 in data set [12] was determined as 6.4 µM. For the same molecule, the Activity in [2] was -63%; in [14], -28%. The AUC in [3] was found to be 25 µM·h. Moreover, the solubility in [4] stood at 10 µM (≈ 5.78 µg/mL). Besides, in [6], the fraction unbound was 0.001. Further, in data set [7], the hepatocyte CLint turned out to be 16.9 µL/min/1e6 cells.

In the case of `O=C(Nc1ccc(N2CCCN(C(=O)Nc3ccccc3Cl)CC2)nc1)c1oc(N2CCCCC2)nc1C(F)(F)F`, in [11], the half-inhibitory concentration (IC50) was 0.134 µM.

`O=C(Nc1ccc(N2CCN(c3ncccc3Cl)CC2)nc1)c1oc(N2CCCCC2)nc1C(F)(F)F` displayed a 50% inhibitory concentration (IC50) in data set [11] of 2.27 µM.

In turn, `COCCN(C)c1ccc(NC(=O)c2oc(-c3ccccc3)nc2C(F)(F)F)cn1` gave an AUC in [3] of 12.7 µM·h. Also, in data set [11], the IC50 stood at 2.85 µM.

Usually IC50 stands for the concentration that gives 50% inhibition. As usually defined, the AUC is concentration integrated over time. What is called solubility is how much of the substance goes into solution per volume. Broadly, the inhibition is the relative decrease from the control value, in per cent.

(Values after ChEMBL document CHEMBL2440008, “Identification of 2-aminooxazole amides as acyl-CoA: diacylglycerol acyltransferase 1 (DGAT1) inhibitors through scaffold hopping strategy” (Bioorg Med Chem Lett, 2013).)
